Test results: ChEMBL document CHEMBL2169863, “Discovery, structure-activity relationship, and biological evaluation of noninhibitory small molecule chaperones of glucocerebrosidase” (J Med Chem, 2012)
Where a chain is given by its changes, count along the chain named. Activity calls are given as the source filed them. Unless noted, the calls are words filed in the database; no cut-off is given here.

Legend:
[1] = target: T1, Lysosomal acid glucosylceramidase (Homo sapiens, UniProt P04062); test: Inhibition of wild type glucocerebrosidase in human spleen homogenate using 4-methylumbellifereno-Glc as substrate incubated for 5 mins prior to substrate addition measured after 20 mins by fluorimetric analysis; format: tissue-based
T1 sequence (P04062 whole entry): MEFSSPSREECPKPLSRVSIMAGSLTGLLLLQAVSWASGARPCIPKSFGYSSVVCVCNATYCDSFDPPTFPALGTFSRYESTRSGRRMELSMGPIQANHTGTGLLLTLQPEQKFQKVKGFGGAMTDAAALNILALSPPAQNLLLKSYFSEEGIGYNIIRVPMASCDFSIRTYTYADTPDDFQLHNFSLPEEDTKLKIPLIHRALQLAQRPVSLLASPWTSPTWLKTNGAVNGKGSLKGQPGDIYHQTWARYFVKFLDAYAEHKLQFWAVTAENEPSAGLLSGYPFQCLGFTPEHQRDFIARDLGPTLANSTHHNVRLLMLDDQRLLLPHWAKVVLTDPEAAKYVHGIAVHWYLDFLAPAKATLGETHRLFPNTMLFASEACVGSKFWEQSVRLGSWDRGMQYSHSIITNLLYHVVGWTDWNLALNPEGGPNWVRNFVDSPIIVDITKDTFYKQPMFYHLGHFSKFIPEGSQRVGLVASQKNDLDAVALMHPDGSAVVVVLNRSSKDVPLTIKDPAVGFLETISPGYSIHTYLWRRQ

[2] = target: T2, Lysosomal acid glucosylceramidase (Homo sapiens, UniProt P04062, N409S); test: Inhibition of glucocerebrosidase N370S mutant using 4-methylumbellifereno-Glc as substrate incubated for 5 mins prior to substrate addition measured after 20 mins by fluorimetric analysis
[3] = target: T1, Lysosomal acid glucosylceramidase; test: Inhibition of wild type glucocerebrosidase using 4-methylumbellifereno-Glc as substrate incubated for 5 mins prior to substrate addition measured after 20 mins by fluorimetric analysis
[4] = Activation of alpha-galactosidase using 4-MU-alpha-galactose as substrate
[5] = target: Lysosomal alpha-glucosidase (Homo sapiens) (UniProt P10253); test: Activation of alpha-glucosidase using 4-MU-alpha-glucose as substrate
[6] = target: T3, Lysosomal acid glucosylceramidase (Homo sapiens) (UniProt P04062); test: Ratio of half-maximal activation concentration for wild type glucocerebrosidase to half-maximal activation concentration for wild type glucocerebrosidase in human spleen homogenate; format: tissue-based
T3 sequence (whole entry): T1 sequence (P04062 whole entry)

Homo sapiens = organism: Homo sapiens; test: Ratio of half-maximal activation concentration for glucocerebrosidase N370S (unknwon origin) to half-maximal activation concentration for glucocerebrosidase N370S in Gaucher patient spleen homogenate; format: tissue-based
[7] = target: T3, Lysosomal acid glucosylceramidase (Homo sapiens); test: Activation of wild type glucocerebrosidase using resorufin beta-D-glucopyranoside as substrate incubated for 5 mins prior to substrate addition measured after 30 to 45 mins by fluorimetric analysis
Procedure, shortened: (§1)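 Purified recombinant enzyme at 5 nM final: wt in citrate/KH₂PO₄ pH 5.9, N370S at pH 7, with 0.01% Tween-20. Compound was preincubated 5 min at room temperature. Resorufin β-D-glucopyranoside was 15 μM final for 30−45 min at 37 °C, stopped with Tris-HCl pH 8.0. Read-out was fluorescence at Ex 573/Em 610 nm.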

[8] = tested on: T4, Lysosomal acid glucosylceramidase (Homo sapiens), P04062 [N409S]; test: Activation of glucocerebrosidase N370S mutant using resorufin beta-D-glucopyranoside as substrate incubated for 5 mins prior to substrate addition measured after 30 to 45 mins by fluorimetric analysis; procedure, shortened: as §1
T4 sequence (whole entry): T1 sequence (P04062 whole entry) with N409S

[9] = target: T3, Lysosomal acid glucosylceramidase (Homo sapiens); test: Activation of wild type glucocerebrosidase in human spleen homogenate using resorufin beta-D-glucopyranoside as substrate incubated for 5 mins prior to substrate addition measured after 30 to 45 mins by fluorimetric analysis; format: tissue-based
Procedure, shortened: (§2)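 Spleen homogenate (27 μg final) in pH 5 citrate/phosphate buffer with 0.01% Tween-20. Compound was titrated 0.5 nM to 58 μM and preincubated 5 min at room temperature. Resorufin β-D-glucopyranoside was 15 μM final, incubated 30−45 min at 37 °C and stopped with 1 M Tris-HCl pH 8.0. Read-out was fluorescence at Ex 573/Em 610 nm.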

[10] = tested on: T4, Lysosomal acid glucosylceramidase (Homo sapiens), P04062 [N409S]; test: Activation of glucocerebrosidase N370S mutant in Gaucher patient spleen homogenate using resorufin beta-D-glucopyranoside as substrate incubated for 5 mins prior to substrate addition measured after 30 to 45 mins by fluorimetric analysis; format: tissue-based; procedure, shortened: as §2
[11] = target: T2, Lysosomal acid glucosylceramidase; test: Inhibition of glucocerebrosidase N370S mutant in Gaucher patient spleen homogenate using 4-methylumbellifereno-Glc as substrate incubated for 5 mins prior to substrate addition measured after 30 to 45 mins by fluorimetric analysis
[12] = tested on: T4, Lysosomal acid glucosylceramidase (Homo sapiens), P04062 [N409S]; test: Activation of glucocerebrosidase N370S mutant using 4-methylumbelliferone-beta-Glc as substrate incubated for 5 mins prior to substrate addition measured after 30 to 45 mins by HPLC analysis
Procedure, shortened: (§3)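 N370S/N370S patient spleen homogenate at 140 μg/well. Compound was tested at 9 concentrations, 1:2 dilutions from 50 μM. Substrate was 2 mM 4MU-Glc or the C12-BODIPY substrate at 25 μM; other conditions as the plate assay. Stopped reactions were separated on C18 HPLC with fluorescence detection: 4MU at 365/440 nm, C12-BODIPY-Cer at 506/540 nm.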

Liver [13] = test: Metabolic stability in CD1 mouse liver microsomes assessed as compound remaining at 1 uM after 60 mins by LC/MS/MS analysis in absence of NADPH; format: ADME, Microsome; settings: 1 h
Procedure, shortened: (§4)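 Compound at 1 μM was incubated in duplicate with CD-1 mouse liver microsomes at 37 °C in 100 mM potassium phosphate pH 7.4 with 3 mM MgCl₂, with or without 2 mM NADPH, for 60 min. Reaction was quenched in cold acidified MeCN with internal standard. Parent was quantified by LC−MS/MS as percent of time zero.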

Liver [14] = test: Metabolic stability in CD1 mouse liver microsomes assessed as compound remaining at 1 uM after 60 mins by LC/MS/MS analysis in presence of NADPH; format: ADME, Microsome; settings: 1 h; procedure, shortened: as §4
[15] = tested on: T4, Lysosomal acid glucosylceramidase (Homo sapiens), P04062 [N409S]; test: Activation of glucocerebrosidase N370S mutant using C12-BODIPY-GlcCer as substrate assessed as half-maximal activation concentration incubated for 5 mins prior to substrate addition measured after 30 to 45 mins by HPLC analysis; procedure, shortened: as §3
[16] = tested on: T4, Lysosomal acid glucosylceramidase (Homo sapiens), P04062 [N409S]; test: Activation of glucocerebrosidase N370S mutant in Gaucher patient spleen homogenates using 4-methylumbelliferone-Glc as substrate assessed as half-maximal activation concentration incubated for 5 mins prior to substrate addition measured after 30 to 45 mins by fluorimetric analysis; format: tissue-based
Procedure, shortened: (§5)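 Spleen homogenate (27 μg final) in pH 5 citrate/phosphate buffer with KCl, NaCl, MgCl₂ and 0.01% Tween-20. Compound was titrated 0.5 nM to 58 μM and preincubated 5 min at room temperature. Reaction used 1 mM 4MU-Glc for 30−45 min at 37 °C and was stopped with NaOH/glycine pH 10. Read-out was fluorescence at Ex 365/Em 440 nm. AC₅₀ is the average of N = 2.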

[17] = target: T3, Lysosomal acid glucosylceramidase (Homo sapiens); test: Activation of wild type glucocerebrosidase using 4methylumbelliferone-Glc as substrate assessed as half-maximal activation concentration incubated for 5 mins prior to substrate addition measured after 30 to 45 mins by fluorimetric analysis
Procedure, shortened: (§6)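 Purified recombinant enzyme at 5 nM final: wt in citrate/KH₂PO₄ pH 5.9, N370S at pH 7, both with 0.01% Tween-20. Compound was titrated 0.5 nM to 58 μM and preincubated 5 min at room temperature. Reaction used 1 mM 4MU-Glc for 30−45 min at 37 °C and was stopped at pH 10. Read-out was fluorescence at Ex 365/Em 440 nm.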

[18] = tested on: T4, Lysosomal acid glucosylceramidase (Homo sapiens), P04062 [N409S]; test: Activation of glucocerebrosidase N370S mutant using 4methylumbelliferone-Glc as substrate assessed as half-maximal activation concentration incubated for 5 mins prior to substrate addition measured after 30 to 45 mins by fluorimetric analysis; procedure, shortened: as §6
[19] = target: T3, Lysosomal acid glucosylceramidase (Homo sapiens); test: Activation of wild type glucocerebrosidase in human spleen homogenate using 4methylumbelliferone-Glc as substrate assessed as half-maximal activation concentration incubated for 5 mins prior to substrate addition measured after 30 to 45 mins by fluorimetric analysis; format: tissue-based; procedure, shortened: as §5
[20] = target: T2, Lysosomal acid glucosylceramidase; test: Inhibition of glucocerebrosidase N370S mutant in Gaucher patient spleen homogenate using 4-methylumbellifereno-Glc as substrate incubated for 5 mins prior to substrate addition measured after 20 mins by fluorimetric analysis; format: tissue-based
[21] = tested on: T4, Lysosomal acid glucosylceramidase (Homo sapiens), P04062 [N409S]; test: Activation of Glucocerebrosidase N370S/N370S mutant translocation to lysosome in Gaucher patient dermal fibroblasts incubated for 6 days by LAMP2 colocalization-based laser scanning confocal microscopic analysis relative to vehicle-treated control
Procedure, shortened: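 N370S/N370S Gaucher dermal fibroblasts were treated 6 days at 1, 5 or 25 μM, with DMSO vehicle control. Cells were fixed in 3% paraformaldehyde, permeabilized with Triton-X and stained with anti-GCase R386 (Alexa555), anti-LAMP-2 (Alexa488) and DAPI. Confocal imaging used constant laser settings, scoring GCase/LAMP-2 colocalization.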

Compound | Activity [4] | Activity [5] | Ratio [6] | Ratio (Homo sapiens) | Activity [7] | Activity [8] | Activity [9] | Activity [10] | Activity [16] | also measured
S=C(NCCCc1c[nH]cn1)NCCCN(Cc1ccc(Cl)c(Cl)c1)c1ccc(Br)cn1 | – | – | – | – | – | – | – | – | – | IC50 [1]: 360 nM; IC50 ([2]; read-out: IC50): 2500 nM; IC50 [3]: 0.71 µM
CCC(C)c1ccc(NC(=O)c2cnn3c(C(F)F)cc(C)nc23)cc1 (configuration not stated) | inactive | inactive | 3 | 3 | inactive | inactive | inactive | inactive | – | –
COc1ccc(Cl)cc1Nc1nc(NCCO)nc(N2CCCC2)n1 | – | – | – | – | – | – | – | – | – | IC50 [11]: Not Active
CCc1nnc(NC(=O)c2ccc(NS(=O)(=O)c3ccccc3)cc2)s1 | – | – | – | – | – | – | – | – | – | IC50 [11]: Not Active
Cc1cc(C)n2ncc(C(=O)Nc3ccc(Br)cc3)c2n1 | inactive | inactive | – | – | – | – | – | – | 2.06 µM | Activity [12]: Dose-dependent effect; Stability (Liver [13]): 86%; Stability (Liver [14]): 12%; Activity [15]: inactive
Cc1cc(C)n2ncc(C(=O)Nc3ccc(C(F)(F)F)cc3)c2n1 | inactive | inactive | – | – | – | – | – | – | 1.46 µM | Activity [12]: Dose-dependent effect; Stability (Liver [13]): 100%; Stability (Liver [14]): 83%; Activity [15]: inactive
Cc1cc(C)n2ncc(C(=O)Nc3ccc(Cl)c(Cl)c3)c2n1 | inactive | inactive | 3 | 3 | inactive | inactive | inactive | inactive | 3.66 µM | Activity [17]: 14.1 µM; Activity [18]: 15.9 µM; Activity [19]: 4.47 µM
O=C(Nc1ccccc1Sc1ccccc1)c1cnn2c(C(F)F)cc(C3CC3)nc12 | inactive | inactive | 3 | 3 | inactive | inactive | inactive | inactive | 4.6 µM | Activity [12]: Dose-dependent effect; Activity [15]: inactive
CCc1ccc(NC(=O)c2cnn3c(C(F)F)cc(C)nc23)cc1 | inactive | inactive | 3 | 3 | inactive | inactive | inactive | inactive | 2.24 µM | –
O=S(=O)(c1ccc2ccccc2c1)N1CCN(c2nc(-c3cccs3)nc3ccccc23)CC1 | – | – | – | – | – | – | – | – | – | IC50 [20]: 330 nM; IC50 [1]: 280 nM; IC50 [2]: Not Active; IC50 [3]: 8.9 µM
Cc1cc(C)n2ncc(C(=O)NCCCCO)c2n1 | inactive | inactive | – | – | – | – | – | – | inactive | Activity [21]: inactive
